The source of these data is ChEMBL document CHEMBL1136794, “l-2',3'-Didehydro-2',3'-dideoxy-3'-fluoronucleosides: synthesis, anti-HIV activity, chemical and enzymatic stability, and mechanism of resistance” (J Med Chem, 2003).

Where only a bound is given, the exact number is not on record here.

The test system of one series is CCRF-CEM. Put plainly: Cytotoxicity determined in (T-lymphoblastoid cell line) CEM cells, expressed as IC50. The note with it: Homo sapiens. The format is functional, cell-based. The procedure, abridged:
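CEM T-lymphoblastoid cells were seeded in log phase at 2.5 × 10³ cells/well with 10-fold serial drug dilutions and incubated 4 days at 37 °C in 5% CO2. Viability was read as MTT reduction: dye added overnight, formazan solubilized 5 h, absorbance at 570 nm.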

The nature of series [1]: Cytotoxicity determined in uninfected PHA-stimulated human PBM cells (PBMCs), expressed as IC50. The format is functional, cell-based. The settings on record: PBMC. The essentials: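 Uninfected PHA-stimulated PBM cells from seronegative donors, isolated by single-step Ficoll-Hypaque, were seeded at 5 × 10⁴ cells/well with 10-fold serial drug dilutions. After 5 days at 37 °C in 5% CO2, MTT dye was added overnight, formazan solubilized 5 h, and absorbance read at 570 nm.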

In another series the test system is Vero. Put plainly: Cytotoxicity determined in (african green monkey kidney) Vero cells, expressed as IC50. It is filed as functional, cell-based. The settings on record: Chlorocebus sabaeus. The procedure, abridged:
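Vero cells were seeded in log phase at 5 × 10³ cells/well with 10-fold serial drug dilutions and incubated 3 days at 37 °C in 5% CO2. Viability was read by MTT: overnight dye incubation, 5 h solubilization, absorbance at 570 nm.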

Series [2] in a line: Half life determined at pH 2 buffer solution. It is filed as ADME. The procedure, abridged: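 Nucleosides were held in pH 2 buffer and followed by TLC every 10 min for the first 3 h, then up to 6 h, to estimate half-life.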
The nature of series [3]: Activity against Lamivudine-resistant virus (HIV-1M184V) in human PBM cells, expressed as EC90. It is filed as functional. The settings on record: PBMC. The procedure, abridged: (§1)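 PHA-stimulated (2-3 days) human PBM cells from seronegative donors, bulk-infected 1 h with molecular clones HIV-1 xxBru or M184V (100 TCID50/1 × 10⁷ cells in flask, or 200 TCID50/6 × 10⁵ cells/well in 24-well plate), then added to 10-fold serial compound dilutions. RPMI-1640 with IL-2 and DEAE-dextran; 5 days, 37 °C, 5% CO₂. Supernatant RT activity read out; EC50/EC90 by median effect method.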

The nature of series [4]: Activity against Lamivudine-resistant virus (HIV-1M184V) in human PBM cells, expressed as EC50. The format is functional, cell-based. The essentials: as §1
Series [5] is described as follows: Fold increase ratio of HIV-1M184V to HIV-1XXBRU. The format is functional. The essentials: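 PHA-stimulated PBM cells were infected for 1 h with the molecular clones HIV-1 xxBru (wild type) or HIV-1 M184Vpitt, then cultured 5 days with 10-fold serial dilutions. EC50 came from supernatant RT activity by the median effect method, and the ratio was taken as mutant EC50 over wild-type EC50.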

A short description of series [6]: Activity against wild-type virus (HIV-1XXBRU) in human PBM cells, expressed as EC50.

In the case of `O=c1nc(O)ccn1[C@@H]1CC(F)(F)[C@H](CO)O1`, the IC50 (in the series with CCRF-CEM; in series [1]; in the series with Vero) was above 100 µM throughout.

Regarding `Nc1ccn([C@@H]2C=C(F)[C@H](CO)O2)c(=O)n1`, in series [2], the half-life (as a rule, the time in which the quantity being followed falls by half) is 48 h. Moreover, the IC50 – broadly, the point on the concentration scale where inhibition reaches its midpoint – with CCRF-CEM was above 100 µM; in series [1] it was 86.9 µM; in the series on Vero, above 100 µM. The 90% effect level in series [3] (EC90) was put at 15.7 µM. The values for the EC50 in series [4] and in series [6] were 2.4 µM and 0.023 µM, respectively. Further, the FI in series [5] was 104.

Take `Nc1nc(=O)n([C@@H]2CC(F)(F)[C@H](CO)O2)cc1F`: the IC50 (with CCRF-CEM; in series [1]; with Vero) was above 100 µM in each case.

Consider `O=c1nc(O)ccn1[C@H]1CC(F)(F)[C@H](CO)O1`, for which the IC50 (in the series with CCRF-CEM; in series [1]; in the series on Vero) was above 100 µM in each case.

On to `Cc1cn([C@H]2CC(F)(F)[C@H](CO)O2)c(=O)[nH]c1=O`, for which the IC50 (in the series on CCRF-CEM; in series [1]; in the series on Vero) was above 100 µM in each case.

With `OC[C@H]1O[C@@H](n2cnc3c(O)ncnc32)C=C1F`, the half-inhibitory concentration (IC50) (in the series with CCRF-CEM; in series [1]; in the series with Vero) was above 100 µM throughout.

In the case of `Nc1ccn([C@@H]2CC[C@H](CO)O2)c(=O)n1`, the half-life in series [2] was 1 h. Further, the EC90 (as a rule, the concentration at which the effect reaches the 90% level) in series [3] was determined as 28.2 µM. For the same compound, the half-maximal effective concentration (EC50) (usually the concentration needed to bring the measured effect to its halfway point) in series [4] came to 2.9 µM; in series [6], 0.17 µM. Besides, in series [5], the FI came to 17.

`Nc1nc(O)c2ncn([C@H]3CC(F)(F)[C@H](CO)O3)c2n1`: the IC50 (in the series with CCRF-CEM; in series [1]; with Vero) was above 100 µM each time.

With `Nc1nc(=O)n([C@H]2CC(F)(F)[C@H](CO)O2)cc1F`, the IC50 (in the series with CCRF-CEM; in series [1]; in the series with Vero) was above 100 µM in each case.

`Nc1ccn([C@H]2C=C(F)[C@H](CO)O2)c(=O)n1`: the IC50 (in the series on CCRF-CEM; in series [1]; in the series on Vero) was above 100 µM each time.

As for `Cc1cn([C@@H]2CC(F)(F)[C@H](CO)O2)c(=O)nc1O`, the IC50 (with CCRF-CEM; in series [1]; in the series on Vero) was above 100 µM in each case.

Regarding `Nc1nc(O)c2ncn([C@H]3C=C(F)[C@H](CO)O3)c2n1`, the IC50 (with CCRF-CEM; in series [1]; with Vero) was above 100 µM each time.

Regarding `Nc1ncnc2c1ncn2[C@@H]1C=C(F)[C@H](CO)O1`, the IC50 (in the series with CCRF-CEM; in series [1]; in the series on Vero) was above 100 µM in each case.

As for `Cc1cn([C@H]2C[C@H](N=[N+]=[N-])[C@@H](CO)O2)c(=O)[nH]c1=O` [ZIDOVUDINE], the EC90 in series [3] was 0.025 µM. Besides, the EC50 in series [4] came to 0.003 µM; in series [6] it was 0.01 µM. Moreover, in series [5], the FI was determined as 0.3.

For `Cc1cn([C@H]2C=C(F)[C@H](CO)O2)c(=O)nc1O`, the IC50 (in the series on CCRF-CEM; in series [1]; with Vero) was above 100 µM in each case.

For the compound `Nc1nc(=O)n([C@H]2C=C(F)[C@H](CO)O2)cc1F`, the IC50 (with CCRF-CEM; in series [1]; with Vero) was above 100 µM throughout.

Turning to `Nc1nc(O)c2ncn([C@@H]3CC(F)(F)[C@H](CO)O3)c2n1`, the IC50 (with CCRF-CEM; in series [1]; in the series with Vero) was above 100 µM in each case.

Consider `O=c1ccn([C@H]2C=C(F)[C@H](CO)O2)c(=O)[nH]1`, for which the IC50 (in the series on CCRF-CEM; in series [1]; in the series with Vero) was above 100 µM in each case.

As to `Nc1ncnc2c1ncn2[C@H]1C=C(F)[C@H](CO)O1`, the IC50 (in the series with CCRF-CEM; in series [1]; in the series on Vero) was above 100 µM each time.

In the case of `Nc1ccn([C@@H]2CS[C@H](CO)O2)c(=O)n1` [LAMIVUDINE], in series [3], the EC90 is above 100 µM. The EC50 in series [4] is above 100 µM; in series [6], 0.035 µM. The FI in series [5] was above 2860.

Take `O=c1nc(O)ccn1[C@@H]1C=C(F)[C@H](CO)O1`: the figures for the IC50 (in the series on CCRF-CEM; in series [1]; in the series on Vero) were 30.1 µM, above 100 µM and above 100 µM, respectively.

Turning to `Nc1nc(O)c2ncn([C@@H]3C=C(F)[C@H](CO)O3)c2n1`, the concentration for half-maximal inhibition (IC50) is 58.4 µM with CCRF-CEM, 17.4 µM in series [1] and 36.5 µM in the series with Vero.

As for `OC[C@@H]1O[C@H](n2cnc3c(O)ncnc32)CC1(F)F`, the IC50 (in the series on CCRF-CEM; in series [1]; with Vero) was above 100 µM throughout.

As for `Nc1nc(=O)n([C@@H]2C=C(F)[C@H](CO)O2)cc1F`, the 50% inhibitory concentration (IC50) (with CCRF-CEM; in series [1]; with Vero) was above 100 µM each time. This compound had an EC90 in series [3] of 67.4 µM. The EC50 worked out at 10.9 µM in series [4] and 0.009 µM in series [6]. For the same compound, in series [5], the FI amounted to 1210.

Regarding `Nc1ccn([C@H]2CC(F)(F)[C@H](CO)O2)c(=O)n1`, the concentration for half-maximal inhibition (IC50) (in the series on CCRF-CEM; in series [1]; in the series on Vero) was above 100 µM throughout.

With `OC[C@@H]1O[C@@H](n2cnc3c(O)ncnc32)CC1(F)F`, the 50% inhibitory concentration (IC50) (in the series with CCRF-CEM; in series [1]; with Vero) was above 100 µM throughout.

In the case of `Nc1ncnc2c1ncn2[C@@H]1CC(F)(F)[C@H](CO)O1`, the IC50 (in the series on CCRF-CEM; in series [1]; in the series on Vero) was above 100 µM throughout.

As to `Nc1ncnc2c1ncn2[C@H]1CC(F)(F)[C@H](CO)O1`, the IC50 (in the series on CCRF-CEM; in series [1]; in the series on Vero) was above 100 µM throughout.

In the case of `Nc1ccn([C@@H]2CC(F)(F)[C@H](CO)O2)c(=O)n1`, the IC50 (in the series with CCRF-CEM; in series [1]; in the series with Vero) was above 100 µM in each case.

Turning to `Cc1cn([C@@H]2C=C(F)[C@H](CO)O2)c(=O)nc1O`, the IC50 (in the series with CCRF-CEM; in series [1]; in the series with Vero) was above 100 µM in each case.
